A short description of series [1]: Selectivity index, ratio of CC50 for MDCK cells to EC50 for Gaussia tagged A/PR/08/34(H1N1) virus infected in MDCK cells. The format is toxicity, cell-based. The conditions noted are these: dog, read-out: Ratio CC50/EC50. Summed up:
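MDCK cells seeded at 1×10^5/well overnight, infected with A/PR/08/34(H1N1)-Gaussia luciferase at MOI 0.1, then given 0.05–20 µM compound immediately. Virus read by luminescence or qRT-PCR at 24 hpi; EC50 at 50% signal reduction. CC50 by WST-1 (OD450/OD630) after 48 h of serially diluted compound.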

Series [2] is described as follows: Cytotoxicity against African green monkey Vero cells infected with CHIKV assessed as decrease in cell viability after 48 hrs by WST1 assay. The following applies: chlorocebus sabaeus. The format is cell-based. The method in brief: (§1)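 Cells at 1×10^4/well, cultured overnight at 37 °C, were incubated 48 h with serially diluted compound. Viability was read by WST-1 absorbance (OD450/OD630).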
Background: Tetrazolium assays rely on reduction of a dye to a coloured formazan, in cell work by metabolically active cells.

Series [3] addresses T1, Sialate O-acetylesterase (Homo sapiens) (UniProt Q9HAT2).
T1 sequence (whole entry): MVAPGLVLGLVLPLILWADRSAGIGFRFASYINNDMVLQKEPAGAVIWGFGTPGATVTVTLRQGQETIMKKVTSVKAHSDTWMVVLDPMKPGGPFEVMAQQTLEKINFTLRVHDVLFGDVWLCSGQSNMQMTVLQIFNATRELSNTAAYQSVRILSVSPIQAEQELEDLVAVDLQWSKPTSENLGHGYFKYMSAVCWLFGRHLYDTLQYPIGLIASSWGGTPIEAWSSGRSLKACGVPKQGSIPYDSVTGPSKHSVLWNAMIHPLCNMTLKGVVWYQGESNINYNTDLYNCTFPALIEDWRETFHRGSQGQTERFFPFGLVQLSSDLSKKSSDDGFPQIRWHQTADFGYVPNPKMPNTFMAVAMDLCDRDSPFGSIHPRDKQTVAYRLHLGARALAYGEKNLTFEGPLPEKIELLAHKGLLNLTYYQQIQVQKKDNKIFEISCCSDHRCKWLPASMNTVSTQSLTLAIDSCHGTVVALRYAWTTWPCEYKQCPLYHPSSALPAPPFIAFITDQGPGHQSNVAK
As to the kind of experiment: Binding affinity to SIAE in human Huh7.5.1 cell lysate infected with HCV at 0.1 to 10 uM incubated for 1 hr followed by 10000 mJ/cm2 UV irradiation for 10 mins and subsequent addition of biotin-N3 measured after 1 hr by ABPP Gel-based by LC/MS/MS analysis. It is filed as subcellular. The method in brief: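 ABPP: Huh7.5.1 cells HCV-infected 2 days were lysed by sonication in PBS with protease inhibitors (~1.5 mg/ml protein). Photo-probe at 1.0–10.0 μM was UV-crosslinked (350 nm, 10000 mJ/cm2, 10 min), then clicked to biotin-N3 (CuSO4/TBTA/TCEP, 1 h RT). Proteins were precipitated, avidin pull-down, washed with SDS, urea, PBS; LC-MS/MS versus negative-probe, competitor and DMSO groups.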

The subject of series [4] is Hepatitis C virus. As to the kind of experiment: Antiviral activity against EGFP-fused HCV JFH-1 harboring K78E/E2-G451R/NS3-M260K/NS5A-T462I mutation infected in human Huh7.5.1 cells assessed as combination index after 2 days in presence of ribavirin by qRT-PCR analysis. The format is functional, Hepacivirus hominis. Summed up:
(§2)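 In HCVcc-infected Huh7.5.1 cells (1×10^4/well, overnight, 37 °C), compound was given at various concentrations alone or with the named approved antiviral. After 2 days HCV RNA was quantified by qRT-PCR to derive the combination index.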
Background: Real-time PCR tracks product formation cycle by cycle.

Series [5] deals with Hepatitis C virus. The experiment in a line: Antiviral activity against EGFP-fused HCV JFH-1 harboring K78E/E2-G451R/NS3-M260K/NS5A-T462I mutation infected in human Huh7.5.1 cells assessed as reduction in viral RNA level after 2 days in presence of daclatasvir by qRT-PCR analysis. It is filed as functional, organism-based. The conditions noted are these: Hepacivirus hominis. The method in brief:
(§3)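 Huh7.5.1 cells at 1×10^4/well, grown overnight at 37 °C. HCVcc was mixed with serially diluted compound (top 30 or 6 μM), given alone or with the named drug, and added to the cells. Viral RNA was read by qRT-PCR after 2 days. EC50 is the concentration giving 50% RNA reduction.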

The nature of series [6]: Inhibition of C-terminal 6-His tagged recombinant human DHODH N-terminal domain delta29 mutant expressed in Escherichia coli BL21(DE3) using dihydroorotate as substrate measured every 30 secs for 6 mins by DCIP dye based assay. The method in brief: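 Enzyme purified by HisTrap then size exclusion. Reaction started with 500 μM dihydroorotate. DCIP decrease read at 600 nm. Inhibition = (1 − Vi/V0) × 100. IC50 from 8–9 concentrations in triplicate by sigmoidal fit.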

The subject of series [7] is Hepatitis C virus. The experiment in a line: Antiviral activity against EGFP-fused HCV JFH-1 harboring K78E/E2-G451R/NS3-M260K/NS5A-T462I mutation infected in human Huh7.5.1 cells assessed as reduction in viral RNA level after 2 days in presence of telaprevir by qRT-PCR analysis. It is filed as functional, organism-based. The conditions noted are these: Hepacivirus hominis. The method in brief:
as §3

For series [8], the system named is Hepatitis C virus. The experiment in a line: Ratio of EC50 for antiviral activity against HCV infected in human Huh7.5.1 cells assessed as decrease in viral infection in presence of uridine to EC50 for antiviral activity against HCV infected in human Huh7.5.1 cells assessed as decrease in viral infection in absence of uridine. The format is functional, Hepacivirus hominis. The method in brief:
(§4)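 HCV antiviral EC50 in Huh7.5.1 cells was measured with 0.5 mM uridine supplemented, and compared with the EC50 obtained without uridine.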

For series [9], the system named is Chikungunya virus. As to the kind of experiment: Antiviral activity against CHIKV infected in African green monkey Vero cells assessed as reduction in viral titre measured at 36 hrs post infection. It is filed as functional, organism-based.
The nature of series [10]: Cytotoxicity against African green monkey Vero cells infected with SFTSV measured after 48 hrs by WST1 assay. The conditions noted are these: chlorocebus sabaeus. It is filed as cell-based. Summed up: as §1
For series [11], the system named is Hepatitis C virus. As to the kind of experiment: Antiviral activity against EGFP-fused HCV JFH-1 harboring K78E/E2-G451R/NS3-M260K/NS5A-T462I mutation infected in human Huh7.5.1 cells assessed as reduction in viral RNA level after 2 days in presence of ribavirin by qRT-PCR analysis. It is filed as functional, organism-based. The following applies: Hepacivirus hominis. The method in brief: as §3

Series [12] in a line: Cytotoxicity against HEK293T cells infected with HIV pseudotyped virions assessed as decrease in cell viability after 48 hrs by WST1 assay. The conditions noted are these: human. It is filed as cell-based, HEK-293T. Summed up:
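Cells seeded at 1 × 10^4 per well and cultured overnight at 37 °C, then incubated 48 h with serially diluted compounds. Viability read with WST-1 reagent as absorbance at OD450/OD630.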

Series [13] in a line: Cytotoxicity against human Caco2 cells infected with MERS-CoV measured after 48 hrs by WST1 assay. The format is cell-based, Caco-2. The method in brief:
as §1

Series [14] relates to Hepatitis C virus. As to the kind of experiment: Antiviral activity against HCV infected in human Huh7.5.1 cells assessed as decrease in viral infection in presence of uridine. It is filed as functional, organism-based, Hepacivirus hominis. The following applies: Huh-7.5.1. The method in brief: as §4
Series [15] deals with Hepatitis C virus. The experiment in a line: Antiviral activity against EGFP-fused HCV JFH-1 harboring K78E/E2-G451R/NS3-M260K/NS5A-T462I mutation infected in human Huh7.5.1 cells assessed as reduction in viral RNA level after 2 days in presence of cyclosporin A by qRT-PCR analysis. It is filed as functional, organism-based. The conditions noted are these: Hepacivirus hominis. Summed up: as §3

In series [16] the test system is Hepatitis C virus. The experiment in a line: Antiviral activity against EGFP-fused HCV JFH-1 harboring K78E/E2-G451R/NS3-M260K/NS5A-T462I mutation infected in human Huh7.5.1 cells assessed as combination index after 2 days in presence of IFNalpha by qRT-PCR analysis. The format is functional, Hepacivirus hominis. Summed up:
as §2

Structures are written as SMILES. The source made the active and inactive calls. The calls are words filed in the database; no cut-off is given here.

One may read the CC50 as the concentration that lowers cell viability or growth by half. What is called IC50 is the concentration that gives 50% inhibition. In general, EC50 refers to the concentration needed to bring the measured effect to its halfway point. Consider `CCN(CC)c1ccc(Oc2ccc(-c3[nH]c4cccc(F)c4c(=O)c3C)cc2F)cc1`, for which the selectivity ratio in series [1] is over 10. Also, the cytotoxic concentration (CC50) at 48 h in series [2] is over 2500 nM; in series [10], over 2500 nM; in [12] it was over 1250 nM; in series [13] it was over 2500 nM. Besides, the result in series [3] was Active. In addition, the CI is over 50 in [4] and “>=10 - 50” in [16]. The Activity entry in series [5], in series [7], in series [11] and in series [15] was “Dose-dependent effect” each time. Also, the IC50 in series [6] is 60 nM. In series [8], the “Ratio EC50” value worked out at 200. Further, the figures for the EC50 in [9] and in series [14] were 260 nM and 2800 nM, respectively.

These data come from ChEMBL document CHEMBL4334439, “Discovery, Optimization, and Target Identification of Novel Potent Broad-Spectrum Antiviral Inhibitors” (J Med Chem, 2019).
